Results: ChEMBL document CHEMBL1157490, “Imidazopyridines as VLA-4 integrin antagonists” (Bioorg Med Chem Lett, 2008)

Columns and labels:
Integrin alpha-4/beta-1 = Integrin alpha-4/beta-1 (Homo sapiens, UniProt P05556+P13612); test: Inhibition of integrin alpha4beta1 receptor in human whole blood by flow cytometry
How it was run: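 Human whole blood incubated with 3 mM MnCl2 and streptavidin-FITC, with or without 10 μg/mL biotinylated dimeric hVCAM-mFc. Compound added from tripling dilutions in TBS, 30 min at room temperature with shaking. Red cells lysed, leukocytes pelleted, washed twice in TBS and analysed by flow cytometry for bound VCAM; IC50 derived.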

Cytochrome P450 1A2 = molecular target: T1, Cytochrome P450 1A2 (Homo sapiens, UniProt P05177); test: Inhibition of CYP1A2; type: ADME
T1 sequence (P05177 whole entry): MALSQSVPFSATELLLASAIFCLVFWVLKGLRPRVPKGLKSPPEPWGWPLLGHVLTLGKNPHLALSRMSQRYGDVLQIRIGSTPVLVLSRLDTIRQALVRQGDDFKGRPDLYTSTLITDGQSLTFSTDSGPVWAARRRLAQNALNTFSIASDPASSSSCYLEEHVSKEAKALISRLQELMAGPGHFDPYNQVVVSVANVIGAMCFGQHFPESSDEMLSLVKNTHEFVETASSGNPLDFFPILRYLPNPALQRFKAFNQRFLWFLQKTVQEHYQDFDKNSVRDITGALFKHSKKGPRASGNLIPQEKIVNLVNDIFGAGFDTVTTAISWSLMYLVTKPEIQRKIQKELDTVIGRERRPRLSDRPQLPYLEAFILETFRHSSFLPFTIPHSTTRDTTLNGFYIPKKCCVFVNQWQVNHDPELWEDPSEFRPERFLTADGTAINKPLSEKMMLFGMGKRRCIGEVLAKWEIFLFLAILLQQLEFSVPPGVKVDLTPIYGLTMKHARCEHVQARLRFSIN

[1] = Metabolic stability in human microsomes assessed as intrinsic clearance at 0.5 uM; type: ADME, Microsome
[2] = Metabolic stability in rat microsomes assessed as intrinsic clearance at 0.5 uM; type: ADME, Microsome
[3] = Metabolic stability in mouse microsomes assessed as intrinsic clearance at 0.5 uM; type: ADME, Microsome
Cytochrome P450 3A4 = Cytochrome P450 3A4 (Homo sapiens, UniProt P08684); test: Inhibition of CYP3A4; type: ADME
Sequence of Cytochrome P450 3A4 (P08684 whole entry): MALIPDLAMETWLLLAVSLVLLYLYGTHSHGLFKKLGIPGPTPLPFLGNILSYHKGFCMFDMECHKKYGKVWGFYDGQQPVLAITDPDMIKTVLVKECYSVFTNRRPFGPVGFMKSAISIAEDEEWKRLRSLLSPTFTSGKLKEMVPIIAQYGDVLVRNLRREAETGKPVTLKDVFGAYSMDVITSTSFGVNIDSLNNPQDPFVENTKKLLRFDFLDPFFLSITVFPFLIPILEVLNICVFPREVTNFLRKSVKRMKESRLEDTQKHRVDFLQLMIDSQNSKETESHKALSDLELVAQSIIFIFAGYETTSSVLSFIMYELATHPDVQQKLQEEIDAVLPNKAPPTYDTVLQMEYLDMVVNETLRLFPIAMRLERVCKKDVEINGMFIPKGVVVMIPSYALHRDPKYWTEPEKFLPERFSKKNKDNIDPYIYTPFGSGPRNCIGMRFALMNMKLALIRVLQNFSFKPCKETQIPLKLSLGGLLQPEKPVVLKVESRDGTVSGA

Cytochrome P450 2C9 = Cytochrome P450 2C9 (Homo sapiens, UniProt P11712); test: Inhibition of CYP2C9; type: ADME
Sequence of Cytochrome P450 2C9 (P11712 whole entry): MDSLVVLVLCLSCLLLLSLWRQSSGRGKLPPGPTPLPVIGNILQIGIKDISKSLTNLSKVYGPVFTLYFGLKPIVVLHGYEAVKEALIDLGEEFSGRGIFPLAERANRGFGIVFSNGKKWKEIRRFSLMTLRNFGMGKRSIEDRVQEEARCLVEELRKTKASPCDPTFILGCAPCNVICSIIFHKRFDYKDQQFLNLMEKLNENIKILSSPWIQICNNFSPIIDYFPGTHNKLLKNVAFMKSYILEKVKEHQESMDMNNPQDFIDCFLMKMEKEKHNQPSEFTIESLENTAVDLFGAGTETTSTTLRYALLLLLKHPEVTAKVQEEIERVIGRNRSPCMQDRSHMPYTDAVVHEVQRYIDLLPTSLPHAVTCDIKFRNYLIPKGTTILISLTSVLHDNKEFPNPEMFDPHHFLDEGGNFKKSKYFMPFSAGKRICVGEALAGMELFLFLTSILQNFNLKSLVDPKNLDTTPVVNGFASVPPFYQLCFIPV

Cytochrome P450 2D6 = Cytochrome P450 2D6 (Homo sapiens, UniProt P10635); test: Inhibition of CYP2D6; type: ADME
Sequence of Cytochrome P450 2D6 (P10635 whole entry): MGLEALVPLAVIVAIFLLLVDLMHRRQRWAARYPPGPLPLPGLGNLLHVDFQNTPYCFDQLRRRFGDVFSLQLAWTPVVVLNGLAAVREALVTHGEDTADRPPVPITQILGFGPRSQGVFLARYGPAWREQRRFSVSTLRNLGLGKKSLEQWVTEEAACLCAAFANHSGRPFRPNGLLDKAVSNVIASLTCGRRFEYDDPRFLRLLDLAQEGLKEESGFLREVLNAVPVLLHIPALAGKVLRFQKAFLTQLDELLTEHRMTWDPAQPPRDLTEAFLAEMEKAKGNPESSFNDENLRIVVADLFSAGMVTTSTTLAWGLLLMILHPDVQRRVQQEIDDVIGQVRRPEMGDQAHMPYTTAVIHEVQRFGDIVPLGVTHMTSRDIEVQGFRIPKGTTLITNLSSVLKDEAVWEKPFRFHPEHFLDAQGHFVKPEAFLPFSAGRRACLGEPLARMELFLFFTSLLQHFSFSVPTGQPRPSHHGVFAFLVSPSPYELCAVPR

Sequence of Integrin alpha-4/beta-1 (P05556 whole entry): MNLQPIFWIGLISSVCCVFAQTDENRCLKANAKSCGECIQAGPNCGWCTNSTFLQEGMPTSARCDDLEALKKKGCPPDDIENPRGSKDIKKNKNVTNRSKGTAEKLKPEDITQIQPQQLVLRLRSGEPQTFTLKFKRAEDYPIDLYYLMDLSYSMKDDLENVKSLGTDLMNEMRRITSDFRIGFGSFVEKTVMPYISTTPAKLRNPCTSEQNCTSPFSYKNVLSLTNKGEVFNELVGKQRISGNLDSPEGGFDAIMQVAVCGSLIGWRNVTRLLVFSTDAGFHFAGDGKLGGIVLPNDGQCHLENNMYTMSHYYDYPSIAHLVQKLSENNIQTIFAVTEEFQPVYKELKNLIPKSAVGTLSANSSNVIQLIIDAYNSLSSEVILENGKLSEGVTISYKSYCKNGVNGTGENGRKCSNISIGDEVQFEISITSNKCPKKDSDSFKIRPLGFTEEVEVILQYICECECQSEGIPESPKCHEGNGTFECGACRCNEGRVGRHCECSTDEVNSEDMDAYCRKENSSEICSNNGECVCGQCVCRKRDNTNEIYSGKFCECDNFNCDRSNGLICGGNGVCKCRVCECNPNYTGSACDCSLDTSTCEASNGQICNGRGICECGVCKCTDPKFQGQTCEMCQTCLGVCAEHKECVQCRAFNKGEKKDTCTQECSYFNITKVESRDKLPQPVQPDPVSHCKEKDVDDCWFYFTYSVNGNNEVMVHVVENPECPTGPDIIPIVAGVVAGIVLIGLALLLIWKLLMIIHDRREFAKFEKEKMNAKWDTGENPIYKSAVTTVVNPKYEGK
Sequence of Integrin alpha-4/beta-1 (P13612 whole entry): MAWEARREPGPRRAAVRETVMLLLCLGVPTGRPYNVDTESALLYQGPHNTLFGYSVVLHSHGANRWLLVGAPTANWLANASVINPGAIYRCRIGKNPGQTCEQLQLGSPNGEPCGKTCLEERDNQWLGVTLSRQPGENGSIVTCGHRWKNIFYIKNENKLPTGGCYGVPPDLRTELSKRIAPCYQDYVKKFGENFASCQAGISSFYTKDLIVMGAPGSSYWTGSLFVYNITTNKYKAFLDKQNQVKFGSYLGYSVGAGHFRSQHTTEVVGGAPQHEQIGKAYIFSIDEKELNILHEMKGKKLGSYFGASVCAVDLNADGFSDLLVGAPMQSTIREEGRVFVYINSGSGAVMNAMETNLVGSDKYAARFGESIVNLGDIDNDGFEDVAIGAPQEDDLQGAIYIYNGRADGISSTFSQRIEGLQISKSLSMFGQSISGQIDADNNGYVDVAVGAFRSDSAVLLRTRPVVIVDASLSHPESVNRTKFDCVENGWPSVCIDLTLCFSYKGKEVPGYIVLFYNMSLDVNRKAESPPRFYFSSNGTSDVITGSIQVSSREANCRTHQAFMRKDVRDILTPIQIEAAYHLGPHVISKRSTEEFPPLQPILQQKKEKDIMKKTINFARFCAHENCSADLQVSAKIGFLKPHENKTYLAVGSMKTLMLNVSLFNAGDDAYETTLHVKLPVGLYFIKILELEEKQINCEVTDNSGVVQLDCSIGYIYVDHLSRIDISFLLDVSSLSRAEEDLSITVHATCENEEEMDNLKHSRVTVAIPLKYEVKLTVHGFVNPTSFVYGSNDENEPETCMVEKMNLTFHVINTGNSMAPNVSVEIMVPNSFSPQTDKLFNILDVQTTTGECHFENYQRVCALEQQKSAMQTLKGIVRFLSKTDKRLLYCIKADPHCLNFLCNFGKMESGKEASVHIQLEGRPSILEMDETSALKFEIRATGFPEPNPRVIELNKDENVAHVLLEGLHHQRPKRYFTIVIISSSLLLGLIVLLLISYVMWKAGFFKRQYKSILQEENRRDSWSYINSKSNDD

| SMILES | IC50 (Integrin alpha-4/beta-1) [nM] | further results |
| --- | --- | --- |
| CSC1=C(N[C@@H](Cc2ccc(-n3c(-c4cccnc4)nc4cccnc43)cc2)C(=O)O)C2(CCCCC2)C1=O | 2 |  |
| CC(C)SC1=C(N[C@@H](Cc2ccc(-n3c(-c4cccnc4)nc4cccnc43)cc2)C(=O)O)C2(CCCCC2)C1=O | 2 |  |
| O=C(O)[C@H](Cc1ccc(-n2c(C3CCCCN3)nc3cccnc32)cc1)NC1=C(Br)C(=O)C12CCCCC2 (stereo partly specified) | 3 |  |
| CC(C)c1nc2cccnc2n1-c1ccc(C[C@H](NC2=C(Br)C(=O)C23CCCCC3)C(=O)O)cc1 | 9 | IC50 (Cytochrome P450 1A2): > 100000 nM; microsomal CLint at 0.5 µM [1]: 4 µL/min/mg; microsomal CLint at 0.5 µM [2]: 38 µL/min/mg; microsomal CLint at 0.5 µM [3]: 14 µL/min/mg; IC50 (Cytochrome P450 3A4): 79000 nM; IC50 (Cytochrome P450 2C9): 18000 nM; IC50 (Cytochrome P450 2D6): > 100000 nM |
| O=C(O)[C@H](Cc1ccc(-n2c(-c3cccnc3)nc3cccnc32)cc1)NC1=CC(=O)C12CCCCC2 | 24 |  |
| O=C(O)[C@H](Cc1ccc(-n2c(C3CC3)nc3cccnc32)cc1)NC1=C(Br)C(=O)C12CCCCC2 | 95 |  |
| O=C(O)[C@H](Cc1ccc(-n2c(-c3cccnc3)nc3cnccc32)cc1)NC1=C(Br)C(=O)C12CCCCC2 | 236 |  |
| CC1(C)C(=O)C(Cl)=C1N[C@@H](Cc1ccc(-n2c(-c3cccnc3)nc3cccnc32)cc1)C(=O)O | 19 |  |
| O=C(O)[C@H](Cc1ccc(-n2c(C3CCCNC3)nc3cccnc32)cc1)NC1=C(Br)C(=O)C12CCCCC2 (stereo partly specified) | 6 |  |
| CNc1ccc(-c2nc3cccnc3n2-c2ccc(C[C@H](NC3=C(Br)C(=O)C34CCCCC4)C(=O)O)cc2)cn1 | 9 |  |
| N#CCc1nc2cccnc2n1-c1ccc(C[C@H](NC2=C(Br)C(=O)C23CCCCC3)C(=O)O)cc1 | 10 |  |
| CC1(C)C(=O)C=C1N[C@@H](Cc1ccc(-n2c(-c3cccnc3)nc3cccnc32)cc1)C(=O)O | 126 |  |
| CC1(C)C(=O)C(Br)=C1N[C@@H](Cc1ccc(-n2c(-c3cccnc3)nc3cccnc32)cc1)C(=O)O | 10 |  |
| CC(C)(C)c1nc2cccnc2n1-c1ccc(C[C@H](NC2=C(Br)C(=O)C23CCCCC3)C(=O)O)cc1 | 3 |  |
| CSCCc1nc2cccnc2n1-c1ccc(C[C@H](NC2=C(Br)C(=O)C23CCCCC3)C(=O)O)cc1 | 11 |  |
| O=C(O)[C@H](Cc1ccc(-n2c(-c3cccnc3)nc3cccnc32)cc1)NC1=C(Cl)C(=O)C12CCCCC2 | 7 |  |
| CC(C)Cc1nc2cccnc2n1-c1ccc(C[C@H](NC2=C(Br)C(=O)C23CCCCC3)C(=O)O)cc1 | 11 |  |
| O=C(O)[C@H](Cc1ccc(-n2c(-c3ccc(N4CCCCC4)nc3)nc3cccnc32)cc1)NC1=C(Br)C(=O)C12CCCCC2 | 83 |  |

| SMILES | IC50 (Integrin alpha-4/beta-1) [nM] | further results |
| --- | --- | --- |
| O=C(O)[C@H](Cc1ccc(-n2c(-c3ccc(Cl)nc3)nc3cccnc32)cc1)NC1=C(Br)C(=O)C12CCCCC2 | 3 |  |
| O=C(O)[C@H](Cc1ccc(-n2c(C3CCC3)nc3cccnc32)cc1)NC1=C(Br)C(=O)C12CCCCC2 | 18 |  |
| O=C(O)[C@H](Cc1ccc(-n2c(C3CCNCC3)nc3cccnc32)cc1)NC1=C(Br)C(=O)C12CCCCC2 | 13 |  |
| O=C(O)[C@H](Cc1ccc(-n2c(-c3ccccc3)nc3cccnc32)cc1)NC1=C(Br)C(=O)C12CCCCC2 | 71 |  |
| O=C(O)[C@H](Cc1ccc(-n2c(-c3cccnc3)nc3cnccc32)cc1)NC1=CC(=O)C12CCCCC2 | 1620 |  |
| O=C(O)[C@H](Cc1ccc(-n2c(-c3cccnc3)nc3cnccc32)cc1)NC1=C(Cl)C(=O)C12CCCCC2 | 504 |  |
| CN(C)c1ccc(-c2nc3cccnc3n2-c2ccc(C[C@H](NC3=C(Br)C(=O)C34CCCCC4)C(=O)O)cc2)cn1 | 22 |  |
| O=C(O)[C@H](Cc1ccc(-n2c(-c3cccnc3)nc3cccnc32)cc1)NC1=C(Br)C(=O)C12CCCCC2 | 3 | IC50 (Cytochrome P450 1A2): > 100000 nM; microsomal CLint at 0.5 µM [1]: < 1 µL/min/mg; microsomal CLint at 0.5 µM [2]: 48 µL/min/mg; microsomal CLint at 0.5 µM [3]: 11 µL/min/mg; IC50 (Cytochrome P450 3A4): 62000 nM; IC50 (Cytochrome P450 2C9): 10000 nM; IC50 (Cytochrome P450 2D6): > 100000 nM |
| O=C(O)[C@H](Cc1ccc(-n2c(-c3cccnc3)nc3cc(F)ccc32)cc1)NC1=C(Br)C(=O)C12CCCCC2 | 2680 |  |
| O=C(O)[C@H](Cc1ccc(-n2c(C3COCCN3)nc3cccnc32)cc1)NC1=C(Br)C(=O)C12CCCCC2 (stereo partly specified) | 10 |  |
| O=C(O)[C@H](Cc1ccc(-n2c(CC3CC3)nc3cccnc32)cc1)NC1=C(Br)C(=O)C12CCCCC2 | 8 |  |
| O=C(O)[C@H](Cc1ccc(-n2c(-c3ccc(C(F)(F)F)nc3)nc3cccnc32)cc1)NC1=C(Br)C(=O)C12CCCCC2 | 8 |  |
| O=C(O)[C@H](Cc1ccc(-n2c(C3(C(F)(F)F)CC3)nc3cccnc32)cc1)NC1=C(Br)C(=O)C12CCCCC2 | 2 | IC50 (Cytochrome P450 1A2): > 100000 nM; microsomal CLint at 0.5 µM [1]: 6 µL/min/mg; microsomal CLint at 0.5 µM [2]: 52 µL/min/mg; microsomal CLint at 0.5 µM [3]: 15 µL/min/mg; IC50 (Cytochrome P450 3A4): 10000 nM; IC50 (Cytochrome P450 2C9): 8000 nM; IC50 (Cytochrome P450 2D6): > 100000 nM |
| CN(C)c1ccnc(-c2nc3cccnc3n2-c2ccc(C[C@H](NC3=C(Br)C(=O)C34CCCCC4)C(=O)O)cc2)c1 | 46 |  |
| O=C(O)[C@H](Cc1ccc(-n2c(C3CCCC3)nc3cccnc32)cc1)NC1=C(Br)C(=O)C12CCCCC2 | 14 |  |
| Cc1nc2cccnc2n1-c1ccc(C[C@H](NC2=C(Br)C(=O)C23CCCCC3)C(=O)O)cc1 | 570 |  |
| O=C(O)[C@H](Cc1ccc(-n2c(C(F)(F)F)nc3cccnc32)cc1)NC1=C(Br)C(=O)C12CCCCC2 | 22 |  |
